ChEMBL document CHEMBL2177092, “Phosphoramidate ProTides of the anticancer agent FUDR successfully deliver the preformed bioactive monophosphate in cells and confer advantage over the parent nucleoside” (J Med Chem, 2011)

Tests used:
CCRF-CEM [1] = test: Ratio of IC50 for ENT1 transporter-deficient human CEM cells to IC50 for human CEM cells expressing human ENT1 transporter after 72 hrs by cell counting; type: functional
In short: (§1)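 Human T-lymphocyte CEM cells with (CEM/hEnt-1) or lacking (CEM/hEnt-0) the hENT1 transporter were seeded at 60 000 cells/well with graded compound concentrations. Transporter-inhibition runs added dipyridamole (10 μM) or NBMPR (10 μM) to CEM/hEnt-1 cells. […] Ratios are formed against untreated CEM/hEnt-1 IC50. Mean of 2–4 experiments.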

L1210 [2] = test: Cytostatic activity against Mycoplasma hyorhinis-infected mouse L1210 cells after 48 hrs by cell counting; type: functional, cell-based; details: L1210, 48 h
In short: (§2)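 Suspension leukemia cells in DMEM with 10% FBS, 10 mM Hepes and 1 mM sodium pyruvate at 37 °C under 5% CO2. Seeded at 60 000 cells/well with graded compound levels. Grown 48 h (L1210) or 72 h (CEM), then counted by Coulter counter. Mean ± SD of two to four independent experiments.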

CCRF-CEM [3] = test: Cytostatic activity against human CEM/0 cells after 72 hrs by cell counting; type: functional, cell-based
In short: (§3)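 Suspension leukemia cells in DMEM with 10% FBS, 10 mM Hepes and 1 mM sodium pyruvate at 37 °C under 5% CO2. Seeded at 60 000 cells/well with graded compound levels. Grown 48 h (L1210) or 72 h (CEM), then counted by Coulter counter. […] Mean ± SD of two to four independent experiments.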

CCRF-CEM [4] = test: Cytostatic activity against ENT1 transporter-deficient human CEM cells after 72 hrs by cell counting; type: functional, cell-based; in short: as §3
HeLa [5] = test: Cytostatic activity against human HeLa cells […] by cell counting; type: functional, cell-based
CCRF-CEM [6] = test: Cytostatic activity against human CEM cells expressing human ENT1 transporter after 72 hrs by cell counting; type: functional, cell-based; in short: as §3
L1210 [7] = test: Cytostatic activity against thymidine-kinase deficient mouse L1210 cells after 48 hrs by cell counting; type: functional, cell-based; details: L1210, 48 h; in short: as §2
HeLa [8] = test: Cytostatic activity against thymidine-kinase deficient human HeLa cells […]; type: functional, cell-based
L1210 [9] = test: Ratio of IC50 for Mycoplasma hyorhinis-infected mouse L1210 cells to IC50 for mouse L1210/0 cells after 48 hrs by cell counting; type: functional
In short: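 Murine L1210/0 cells were compared with L1210/TK cells, selected for resistance to 5-bromo-2'-dUrd, and with L1210.Hyor cells, chronically infected with Mycoplasma hyorhinis. Cells were grown in DMEM with 10% FBS, 10 mM Hepes and 1 mM pyruvate at 37 °C and 5% CO2, then seeded at 60 000 cells/well with compound. They were Coulter-counted after 48 h. […] Mean of 2–4 experiments.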

CCRF-CEM [10] = test: Ratio of IC50 for human CEM cells expressing human ENT1 transporter in presence of NBMPR to IC50 for human CEM cells expressing human ENT1 transporter; type: functional; in short: as §1
CCRF-CEM [11] = test: Cytostatic activity against human CEM cells expressing human ENT1 transporter after 72 hrs by cell counting in presence of NBMPR; type: functional, cell-based
In short: (§4)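 CEM/hEnt-1 cells with 10 μM dipyridamole or 10 μM NBMPR added alongside graded compound levels, in DMEM with 10% FBS, 10 mM Hepes and 1 mM sodium pyruvate at 37 °C under 5% CO2. Seeded at 60 000 cells/well, counted by Coulter counter after 3 days.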

[12] = Cytostatic activity against mouse L1210/0 cells after 48 hrs by cell counting; type: functional, cell-based; details: L1210/0, 48 h; in short: as §2
CCRF-CEM [13] = test: Cytostatic activity against human CEM cells expressing human ENT1 transporter after 72 hrs by cell counting in presence of dipyridamole; type: functional, cell-based; in short: as §4
CCRF-CEM [14] = test: Cytostatic activity against thymidine-kinase deficient human CEM cells after 72 hrs by cell counting; type: functional, cell-based; in short: as §2
CCRF-CEM [15] = test: Ratio of IC50 for human CEM cells expressing human ENT1 transporter in presence of dipyridamole to IC50 for human CEM cells expressing human ENT1 transporter; type: functional; in short: as §1

Row | Compound | Ratio IC50 (CCRF-CEM [1]) | IC50 (L1210 [2]) [µM] | IC50 (CCRF-CEM [3]) [µM] | IC50 (CCRF-CEM [4]) [µM] | IC50 (HeLa [5]) [µM] | IC50 (CCRF-CEM [6]) [µM] | IC50 (L1210 [7]) [µM] | IC50 (HeLa [8]) [µM] | Ratio IC50 (L1210 [9]) | Ratio IC50 (CCRF-CEM [10]) | IC50 (CCRF-CEM [11]) [µM] | IC50 [12] [µM] | IC50 (CCRF-CEM [13]) [µM] | IC50 (CCRF-CEM [14]) [µM] | Ratio IC50 (CCRF-CEM [15])
1 | CCOC(=O)C(C)(C)NP(=O)(OC[C@H]1O[C@@H](n2cc(F)c(=O)[nH]c2=O)C[C@@H]1O)Oc1ccccc1 (mixture of isomers) | 7 | 0.26 | 0.65 | 5.8 | 0.59 | 0.37 | 4.6 | 17 | 8.7 | 2 | 2.56 | 0.03 | 2.35 | 22 | 2
2 | CCOC(=O)C(C)(C)NP(=O)(OC[C@H]1O[C@@H](n2cc(F)c(=O)[nH]c2=O)C[C@@H]1O)Oc1cccc2ccccc12 (mixture of isomers) | 7 | 0.17 | 0.36 | 1.4 | 0.2 | 0.21 | 0.82 | 3.2 | 3 | 2 | 0.62 | 0.056 | 0.52 | 6.9 | 2
3 | O=c1[nH]c(=O)n([C@H]2C[C@H](O)[C@@H](COP(=O)(O)O)O2)cc1F [5-FLUORODEOXYURIDYLATE] | 72 |  |  | 3.6 |  | 0.05 |  |  |  | 20 | 1.06 |  | 1.74 |  | 20
4 | CC(C)(NP(=O)(OC[C@H]1O[C@@H](n2cc(F)c(=O)[nH]c2=O)C[C@@H]1O)Oc1cccc2ccccc12)C(=O)OCc1ccccc1 (mixture of isomers) | 7 | 0.045 | 0.16 | 0.4 | 0.078 | 0.05 | 0.13 | 3.1 | 2.4 | 2 | 0.28 | 0.019 | 0.16 | 2.4 | 2
5 | CCOC(=O)[C@H](C)NP(=O)(OC[C@H]1O[C@@H](n2cc(F)c(=O)[nH]c2=O)C[C@@H]1O)Oc1ccccc1 (mixture of isomers) |  | 0.54 | 0.92 |  | 0.48 |  | 0.94 | 9.8 | 5 |  |  | 0.11 |  | 14 | 
6 | CCCCOC(=O)[C@H](C)NP(=O)(OC[C@H]1O[C@@H](n2cc(F)c(=O)[nH]c2=O)C[C@@H]1O)Oc1cccc2ccccc12 (mixture of isomers) |  | 0.021 | 0.064 |  | 0.12 |  | 0.11 | 2.7 | 2.2 |  |  | 0.0095 |  | 0.84 | 
7 | O=C(OCc1ccccc1)[C@@H]1CCCN1P(=O)(OC[C@H]1O[C@@H](n2cc(F)c(=O)[nH]c2=O)C[C@@H]1O)Oc1ccccc1 (mixture of isomers) |  | 18 | 0.98 |  | 1.1 |  | 31 | 20 | 51 |  |  | 0.35 |  | 28 | 
8 | C[C@H](NP(=O)(OC[C@H]1O[C@@H](n2cc(F)c(=O)[nH]c2=O)C[C@@H]1O)Oc1cccc2ccccc12)C(=O)OC1CCC1 (mixture of isomers) |  | 0.024 | 0.073 |  | 0.069 |  | 0.088 | 1.5 | 2.2 |  |  | 0.011 |  | 1.5 | 
9 | C[C@H](NP(=O)(OC[C@H]1O[C@@H](n2cc(F)c(=O)[nH]c2=O)C[C@@H]1O)Oc1cccc2ccccc12)C(=O)OCCC(C)(C)C (mixture of isomers) |  | 0.032 | 0.053 |  | 0.078 |  | 0.062 | 1.3 | 2.7 |  |  | 0.012 |  | 0.19 | 
10 | C[C@H](NP(=O)(OC[C@H]1O[C@@H](n2cc(F)c(=O)[nH]c2=O)C[C@@H]1O)Oc1cccc2ccccc12)C(=O)OC1CCCC1 (mixture of isomers) |  | 0.024 | 0.035 |  | 0.071 |  | 0.13 | 2.2 | 1.5 |  |  | 0.016 |  | 0.92 | 
11 | CCCCCOC(=O)[C@H](CCSC)NP(=O)(OC[C@H]1O[C@@H](n2cc(F)c(=O)[nH]c2=O)C[C@@H]1O)Oc1ccccc1 (mixture of isomers) |  | 0.41 | 0.35 |  | 0.15 |  | 2.2 | 7.1 | 3.2 |  |  | 0.13 |  | 13 | 
12 | CC(C)OC(=O)[C@H](C)NP(=O)(OC[C@H]1O[C@@H](n2cc(F)c(=O)[nH]c2=O)C[C@@H]1O)Oc1ccccc1 (mixture of isomers) |  | 0.7 | 1 |  | 0.71 |  | 1.1 | 25 | 14 |  |  | 0.05 |  | 30 | 
13 | CCCCCOC(=O)[C@@H](NP(=O)(OC[C@H]1O[C@@H](n2cc(F)c(=O)[nH]c2=O)C[C@@H]1O)Oc1cccc2ccccc12)[C@@H](C)CC (mixture of isomers) |  | 0.7 | 0.46 |  | 0.3 |  | 12 | 11 | 1.67 |  |  | 0.42 |  | 17 | 
14 | CCOC(=O)[C@@H](NP(=O)(OC[C@H]1O[C@@H](n2cc(F)c(=O)[nH]c2=O)C[C@@H]1O)Oc1ccccc1)C(C)C (mixture of isomers) |  | 4.4 | 1 |  | 1.2 |  | 42 | 27 | 22 |  |  | 0.2 |  | > 250 | 
